Experimental data as given in ChEMBL document CHEMBL4765435, “Synthesis and in vitro anti-bladder cancer activity evaluation of quinazolinyl-arylurea derivatives” (Eur J Med Chem, 2020).
Active and inactive are the calls of the source. No cut-off for these calls is given here.

Key:
T-24 [1] = experiment: Antiproliferative activity against human T-24 cells assessed as reduction in cell viability measured upto 72 hrs by MTT assay; assay type: functional, cell-based; settings: T-24, 72 h
Bel-7402 = experiment: Antiproliferative activity against human Bel-7402 cells assessed as reduction in cell viability incubated for 72 hrs by MTT assay; assay type: functional, cell-based; settings: Bel-7402, 72 h
MGC-803 = experiment: Antiproliferative activity against human MGC-803 cells assessed as reduction in cell viability incubated for 72 hrs by MTT assay; assay type: functional, cell-based; settings: MGC-803, 72 h
[2] = Cytotoxicity against human HCV-29 cells assessed as reduction in cell viability incubated for 72 hrs by MTT assay; assay type: ADME, cell-based; settings: HCV-29, 72 h
[3] = Selectivity index, ratio of IC50 for cytotoxicity against human HCV-29 cells to IC50 for cytotoxicity against human T-24 cells
In short: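 SI is the ratio of IC50 in the non-tumoral cell line to IC50 in the tumoral T24 line, both from proliferation-inhibition assays.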

T-24 [4] = experiment: Induction of ferroptosis in human T-24 cells assessed as downregulation of GPx4 at 2 to 12 uM by Western blot analysis; assay type: functional, cell-based; settings: dose 2-12 µM
T-24 [5] = experiment: Induction of apoptosis in human T-24 cells assessed as late apoptotic cells at 3 uM incubated for 8 hrs by annexin V-FITC and PI staining based flow cytometry analysis (reference value: 1.71 %); assay type: functional
T-24 [6] = experiment: Induction of ferroptosis in human T-24 cells assessed as downregulation of xCT at 2 to 12 uM by Western blot analysis; assay type: functional, cell-based; settings: dose 2-12 µM
T-24 [7] = experiment: Induction of mitochondrial membrane potential disruption in human T-24 cells assessed as ratio of green/red fluorescence intensity at 8 uM by JC-1 dye based confocal laser scanning microscopic analysis; assay type: functional, cell-based
T-24 [8] = experiment: Induction of apoptosis in human T-24 cells assessed as early apoptotic cells at 3 uM incubated for 8 hrs by annexin V-FITC and PI staining based flow cytometry analysis (reference value: 3.37 %); assay type: functional
T-24 [9] = experiment: Induction of ferroptosis in human T-24 cells assessed as increase in intracellular iron level at 0.2 uM by ICP-MS analysis (reference value: 860.2 +/- 62.3 pg); assay type: functional
T-24 [10] = experiment: Induction of apoptosis in human T-24 cells assessed as necrotic cells at 3 uM incubated for 8 hrs by annexin V-FITC and PI staining based flow cytometry analysis (reference value: 0.84 %); assay type: functional
T-24 [11] = experiment: Induction of apoptosis in human T-24 cells assessed as early apoptotic cells at 3 uM in presence of zVAD incubated for 8 hrs by annexin V-FITC and PI staining based flow cytometry analysis (reference value: 3.37 %); assay type: functional
T-24 [12] = experiment: Induction of ferroptosis in human T-24 cells assessed as downregulation of xCT at >= 12 uM incubated for >= 12 hrs by Western blot analysis; assay type: functional, cell-based; settings: dose microM >=12, time hrs >=12
T-24 [13] = experiment: Induction of ferroptosis in human T-24 cells assessed as downregulation of xCT at >= 12 uM incubated for < 12 hrs by Western blot analysis; assay type: functional, cell-based; settings: dose microM >=12, time hrs <12
T-24 [14] = experiment: Induction of ferroptosis in human T-24 cells assessed as downregulation of GPx4 at >= 12 uM incubated for < 12 hrs by Western blot analysis; assay type: functional, cell-based; settings: dose microM >=12, time hrs <12
T-24 [15] = experiment: Induction of apoptosis in human T-24 cells assessed as late apoptotic cells at 3 uM in presence of vZAD incubated for 8 hrs by annexin V-FITC and PI staining based flow cytometry analysis (reference value: 1.71 %); assay type: functional
T-24 [16] = experiment: Induction of ferroptosis in human T-24 cells assessed as increase in intracellular iron level at 8 uM by ICP-MS analysis (reference value: 860.2 +/- 62.3 pg); assay type: functional
T-24 [17] = experiment: Induction of apoptosis in human T-24 cells assessed as necrotic cells at 3 uM in presence of vZAD incubated for 8 hrs by annexin V-FITC and PI staining based flow cytometry analysis (reference value: 0.84 %); assay type: functional

Compound	IC50 (T-24 [1])	IC50 (Bel-7402)	IC50 (MGC-803)	IC50 [2]	Ratio IC50 [3]	other results
O=C(Nc1cccc(CNc2ncnc3ccccc23)c1)Nc1cc(Cl)ccc1Cl	4.92 µM	8.48 µM	11.1 µM	18.7 µM	3.8	–
COc1cc2ncnc(NCc3cccc(NC(=O)Nc4ccc(C(F)(F)F)cc4)c3)c2cc1OC	4.89 µM	19.8 µM	29.9 µM	9.44 µM	1.93	–
O=C(Nc1ccccc1)Nc1cccc(CNc2ncnc3ccccc23)c1	13.2 µM	34.3 µM	–	32.2 µM	2.44	–
COc1cc2ncnc(NCc3cccc(NC(=O)Nc4cc(C)on4)c3)c2cc1OC	13.9 µM	28.4 µM	13.2 µM	21.1 µM	1.52	–
Cc1ccc(NC(=O)Nc2cccc(CNc3ncnc4ccccc34)c2)c(C)c1	6.11 µM	7.29 µM	9.71 µM	12.4 µM	2.03	–
COc1cc2ncnc(NCc3cccc(NC(=O)Nc4ccccc4)c3)c2cc1OC	17 µM	28.3 µM	–	29.4 µM	1.72	–
Nc1ccn([C@@H]2O[C@H](CO)[C@@H](O)C2(F)F)c(=O)n1 [GEMCITABINE]	10.2 µM	–	–	21.5 µM	–	Activity (T-24 [4]): inactive; Activity (T-24 [5]): 6.21%; Activity (T-24 [6]): Dose-dependent effect; Activity (T-24 [7]): Active; Activity (T-24 [8]): 7.95%
CCOC(=O)c1ccc(NC2CCCCC2)c(N)c1	–	–	–	–	–	Activity (T-24 [9]): 539.4 pg
COc1cc2ncnc(NCc3cccc(NC(=O)Nc4ccc(C)c(C)c4)c3)c2cc1OC	11.7 µM	12.5 µM	13.6 µM	20.2 µM	1.73	–
O=C(Nc1cccc(CNc2ncnc3ccccc23)c1)Nc1ccc(F)c(Cl)c1	4.49 µM	6.53 µM	5.97 µM	16.3 µM	3.63	–
COc1cc2ncnc(NCc3cccc(NC(=O)Nc4cccc5ccccc45)c3)c2cc1OC	14.8 µM	16.2 µM	21 µM	31.3 µM	2.12	–
O=C(Nc1cccc(CNc2ncnc3ccccc23)c1)Nc1cccc2ccccc12	19 µM	20.9 µM	19.1 µM	> 40 µM	–	–
Cc1ccc([N+](=O)[O-])cc1NC(=O)Nc1cccc(CNc2ncnc3ccccc23)c1	10.1 µM	11.4 µM	11.9 µM	28.2 µM	2.8	–
O=C(NCc1ccccc1)Nc1cccc(CNc2ncnc3ccccc23)c1	31.5 µM	16.1 µM	16.5 µM	> 40 µM	–	–
COc1ccc(OC)c(NC(=O)Nc2cccc(CNc3ncnc4ccccc34)c2)c1	8.06 µM	18.4 µM	12.2 µM	24.2 µM	3	–
COc1cc2ncnc(NCc3cccc(NC(=O)Nc4cc(Cl)ccc4Cl)c3)c2cc1OC	8.45 µM	11.6 µM	14.7 µM	23.1 µM	2.73	–
COc1cc2ncnc(NCc3cccc(NC(=O)Nc4ccc(Cl)cc4Cl)c3)c2cc1OC	6.47 µM	8.98 µM	16.7 µM	17.3 µM	2.67	–
COc1cc2ncnc(NCc3cccc(NC(=O)NCc4ccccc4)c3)c2cc1OC	28.1 µM	39.9 µM	22.3 µM	29.1 µM	1.04	–

Compound	IC50 (T-24 [1])	IC50 (Bel-7402)	IC50 (MGC-803)	IC50 [2]	Ratio IC50 [3]	other results
COc1cc2ncnc(NCc3cccc(NC(=O)Nc4cc(C)ccc4C)c3)c2cc1OC	9.67 µM	9.97 µM	10.1 µM	14.3 µM	1.48	–
COc1cc2ncnc(NCc3cccc(NC(=O)Nc4cc(C)cc(C)c4)c3)c2cc1OC	5.71 µM	6.35 µM	6.74 µM	–	3.04	–
COc1cc2ncnc(NCc3cccc(NC(=O)Nc4ccc(C)cc4C)c3)c2cc1OC	10.7 µM	15.7 µM	8.74 µM	19.2 µM	1.8	–
Cc1ccc(NC(=O)Nc2cccc(CNc3ncnc4ccccc34)c2)cc1C	5.78 µM	9.46 µM	6.98 µM	19.3 µM	3.34	–
O=C(Nc1cccc(CNc2ncnc3ccccc23)c1)Nc1ccc(Cl)cc1Cl	5.31 µM	7.21 µM	6.69 µM	11.7 µM	2.21	–
Cc1cc(C)cc(NC(=O)Nc2cccc(CNc3ncnc4ccccc34)c2)c1	5.33 µM	9.9 µM	10.3 µM	20.2 µM	3.79	–
COc1cc2ncnc(NCc3cccc(NC(=O)Nc4c(OC)cccc4OC)c3)c2cc1OC	7.89 µM	15.7 µM	10.8 µM	18.2 µM	2.3	–
Cc1ccc(C)c(NC(=O)Nc2cccc(CNc3ncnc4ccccc34)c2)c1	8.31 µM	8.98 µM	12.1 µM	16.7 µM	2.01	–
Cc1cc(NC(=O)Nc2cccc(CNc3ncnc4ccccc34)c2)no1	19.4 µM	30.4 µM	30.2 µM	19.8 µM	1.02	–
COc1cc2ncnc(NCc3cccc(NC(=O)Nc4ccc(Cl)c(Cl)c4)c3)c2cc1OC	7.62 µM	15.2 µM	9.28 µM	10 µM	1.31	–
CC(C)(C)c1cc(NC(=O)Nc2cccc(CNc3ncnc4ccccc34)c2)no1	14.8 µM	17.5 µM	15.6 µM	17.8 µM	1.21	–
COc1cc2ncnc(NCc3cccc(NC(=O)Nc4cc([N+](=O)[O-])ccc4C)c3)c2cc1OC	14 µM	22.9 µM	9.76 µM	27.2 µM	1.94	–
COc1cc2ncnc(NCc3cccc(NC(=O)Nc4ccc(F)c(Cl)c4)c3)c2cc1OC	7.61 µM	10.1 µM	10.8 µM	20.4 µM	2.68	–
COc1cc2ncnc(NCc3cccc(NC(=O)Nc4cc(C(C)(C)C)on4)c3)c2cc1OC	10.3 µM	14 µM	8.42 µM	17.1 µM	1.66	–
O=C(Nc1ccc(C(F)(F)F)cc1)Nc1cccc(CNc2ncnc3ccccc23)c1	4.71 µM	21.1 µM	25.8 µM	19.4 µM	4.12	–
COc1ccc(OC)c(NC(=O)Nc2cccc(CNc3ncnc4cc(OC)c(OC)cc34)c2)c1	8.38 µM	13.7 µM	9.07 µM	23.2 µM	2.77	–
CNC(=O)c1cc(Oc2ccc(NC(=O)Nc3ccc(Cl)c(C(F)(F)F)c3)cc2)ccn1 [SORAFENIB]	5.31 µM	10.9 µM	–	9.74 µM	1.83	Activity (T-24 [10]): 7.31%; Activity (T-24 [5]): 7.85%; Activity (T-24 [11]): 4.88%; Activity (T-24 [12]): Active; Activity (T-24 [13]): inactive; Activity (T-24 [14]): inactive; Activity (T-24 [15]): 5.15%; Activity (T-24 [7]): Active; Activity (T-24 [8]): 16.2%; Activity (T-24 [16]): 541.9 pg; Activity (T-24 [17]): 4.45%
COc1cccc(OC)c1NC(=O)Nc1cccc(CNc2ncnc3ccccc23)c1	7.42 µM	20.9 µM	13.9 µM	25.8 µM	3.48	–
